As a reminder, the MIC is the lowest concentration that inhibits growth of the organism. A low value points to a more susceptible organism.

Values after ≈ are worked out from the molar mass of the structure shown.

Assay type in all cases: functional
The test system of test [1] is Staphylococcus aureus. The experiment in a line: Antibacterial activity against Staphylococcus aureus after 24 hrs by twofold serial dilution method. The method, boiled down: (§1)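 Compounds dissolved in DMSO as 1 mg/mL stock. Seeded nutrient broth prepared from 24 h nutrient agar cultures, adjusted by plate count. Final inoculum 10⁵ cfu/mL at pH 7.4. First dilution was 0.4 mL stock in 1.6 mL seeded broth, then serial twofold through six dilutions. Seeded-broth-only tubes served as controls. Incubated at 37 °C; MIC read visually at 24 h.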

Test [2] has as its system Vibrio cholerae. The experiment in a line: Antibacterial activity against Vibrio cholerae after 24 hrs by twofold serial dilution method.
Test [3] concerns Escherichia coli. Briefly: Antibacterial activity against Escherichia coli after 24 hrs by twofold serial dilution method. A digest of the protocol: as §1
Test [4] concerns Klebsiella pneumoniae. Briefly: Antibacterial activity against Klebsiella pneumoniae after 24 hrs by twofold serial dilution method. A digest of the protocol:
as §1

Test [5] has as its system Pseudomonas. The experiment in a line: Antibacterial activity against Pseudomonas after 24 hrs by twofold serial dilution method. The method, boiled down:
as §1

In test [6] the test system is Aspergillus flavus. Briefly: Antifungal activity against Aspergillus flavus after 1 to 7 days by twofold serial dilution method. The method, boiled down: (§2)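 Test compounds were made as 1 mg/mL DMSO stocks. Spores from 1–7 day Sabouraud agar slants were suspended in Sabouraud dextrose broth at pH 5.6. Final inoculum 1.1–1.5×10² cfu/mL. First dilution was 0.4 mL stock plus 1.6 mL seeded broth, followed by six twofold serial dilutions. Controls held seeded broth only. Incubated at 28 °C; MIC read visually after 72–96 h.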

For test [7], the system named is Mucor. Briefly: Antifungal activity against Mucor after 1 to 7 days by twofold serial dilution method. A digest of the protocol: as §2
Test [8] relates to Rhizopus. The experiment in a line: Antifungal activity against Rhizopus after 1 to 7 days by twofold serial dilution method. A digest of the protocol: as §2
Test [9] deals with Nannizzia gypsea. Briefly: Antifungal activity against Microsporum gypseum after 1 to 7 days by twofold serial dilution method. A digest of the protocol:
as §2

`O=C(CN1CCOCC1)Nc1nc(-c2ccccc2)cc(-c2ccccc2)n1`: the minimum inhibitory concentration (MIC) in test [1] was 200 mg/L (≈ 534 µM); in [2] it was 200 mg/L (≈ 534 µM); in test [3], 200 mg/L (≈ 534 µM); in test [4], 50 mg/L (≈ 134 µM); in test [5], 100 mg/L (≈ 267 µM); in [6], 200 mg/L (≈ 534 µM). In addition, the MIC was found to be 100 mg/L (≈ 267 µM) in test [7], 100 mg/L (≈ 267 µM) in [8] and 200 mg/L (≈ 534 µM) in test [9].

Turning to `Cc1ccc(-c2cc(-c3ccc(F)cc3)nc(NC(=O)CN3CCOCC3)n2)cc1`, the MIC in [1] amounted to 12.5 mg/L (≈ 30.8 µM); in [2], 12.5 mg/L (≈ 30.8 µM); in test [3] it was 50 mg/L (≈ 123 µM); in test [4], 50 mg/L (≈ 123 µM); in [5], 100 mg/L (≈ 246 µM); in [6], 200 mg/L (≈ 492 µM). The MIC in test [7] came out at 100 mg/L (≈ 246 µM); in [8] it was 50 mg/L (≈ 123 µM); in [9], 12.5 mg/L (≈ 30.8 µM).

`COc1ccc(-c2cc(-c3ccc(F)cc3)nc(NC(=O)CN3CCOCC3)n2)cc1`: the MIC amounted to 200 mg/L (≈ 473 µM) in test [1]; 100 mg/L (≈ 237 µM) in test [2]; 50 mg/L (≈ 118 µM) in test [3]; 100 mg/L (≈ 237 µM) in test [4]; 6.25 mg/L (≈ 14.8 µM) in test [5]; 6.25 mg/L (≈ 14.8 µM) in test [6]. Besides, the figures for the MIC in test [7], in [8] and in test [9] were 6.25 mg/L (≈ 14.8 µM), 200 mg/L (≈ 473 µM) and 100 mg/L (≈ 237 µM), respectively.

Turning to `O=C(CN1CCOCC1)Nc1nc(-c2ccccc2)cc(-c2ccc(F)cc2)n1`, the MIC in [1] was found to be 200 mg/L (≈ 510 µM); in test [2], 50 mg/L (≈ 127 µM); in test [3] it was 50 mg/L (≈ 127 µM); in test [4], 6.25 mg/L (≈ 15.9 µM); in [5] it was 100 mg/L (≈ 255 µM); in test [6], 6.25 mg/L (≈ 15.9 µM). Moreover, the values for the MIC in test [7], in test [8] and in test [9] were 50 mg/L (≈ 127 µM), 100 mg/L (≈ 255 µM) and 200 mg/L (≈ 510 µM), respectively.

With `COc1ccc(-c2cc(-c3ccc(C)cc3)nc(NC(=O)CN3CCOCC3)n2)cc1`, the MIC is 100 mg/L (≈ 239 µM) in test [1]; 12.5 mg/L (≈ 29.9 µM) in test [2]; 200 mg/L (≈ 478 µM) in [3]; 50 mg/L (≈ 119 µM) in [4]; 50 mg/L (≈ 119 µM) in test [5]; 100 mg/L (≈ 239 µM) in test [6]. Also, the figures for the MIC in test [7], in test [8] and in [9] were 50 mg/L (≈ 119 µM), 12.5 mg/L (≈ 29.9 µM) and 50 mg/L (≈ 119 µM), respectively.

As to `O=C(CN1CCOCC1)Nc1nc(-c2ccc(F)cc2)cc(-c2ccc(F)cc2)n1`, the MIC in test [1] was 100 mg/L (≈ 244 µM); in [2] it was 50 mg/L (≈ 122 µM); in test [3], 6.25 mg/L (≈ 15.2 µM); in test [4], 50 mg/L (≈ 122 µM); in test [5], 6.25 mg/L (≈ 15.2 µM); in test [6], 12.5 mg/L (≈ 30.5 µM). Besides, the MIC is 6.25 mg/L (≈ 15.2 µM) in [7], 6.25 mg/L (≈ 15.2 µM) in test [8] and 100 mg/L (≈ 244 µM) in test [9].

On to `Cc1ccc(-c2cc(-c3ccccc3)nc(NC(=O)CN3CCOCC3)n2)cc1`, for which the MIC was found to be 50 mg/L (≈ 129 µM) in test [1]; 100 mg/L (≈ 257 µM) in [2]; 50 mg/L (≈ 129 µM) in test [3]; 100 mg/L (≈ 257 µM) in [4]; 50 mg/L (≈ 129 µM) in [5]; 100 mg/L (≈ 257 µM) in [6]. Besides, the MIC in [7], in [8] and in test [9] was 50 mg/L (≈ 129 µM) each time.

Consider `COc1ccc(-c2cc(-c3ccccc3)nc(NC(=O)CN3CCOCC3)n2)cc1`, for which the MIC worked out at 50 mg/L (≈ 124 µM) in [1]; 100 mg/L (≈ 247 µM) in [2]; 200 mg/L (≈ 494 µM) in [3]; 100 mg/L (≈ 247 µM) in [4]; 50 mg/L (≈ 124 µM) in [5]; 100 mg/L (≈ 247 µM) in test [6]. Moreover, the MIC is 200 mg/L (≈ 494 µM) in test [7], 100 mg/L (≈ 247 µM) in [8] and 100 mg/L (≈ 247 µM) in test [9].

With `O=C(O)c1cn(C2CC2)c2cc(N3CCNCC3)c(F)cc2c1=O` [CIPROFLOXACIN], the MIC was 50 mg/L (≈ 151 µM) in [2], 25 mg/L (≈ 75.4 µM) in [3] and 25 mg/L (≈ 75.4 µM) in [5].

Turning to `OC(Cn1cncn1)(Cn1cncn1)c1ccc(F)cc1F` [FLUCONAZOLE], the MIC in test [6] came out at 50 mg/L (≈ 163 µM); in test [7], 25 mg/L (≈ 81.6 µM); in [8], 25 mg/L (≈ 81.6 µM); in test [9], 25 mg/L (≈ 81.6 µM).
